According to ChEMBL document CHEMBL4613227, “Synthesis and evaluation of the HIF-1α inhibitory activity of 3(5)-substituted-4-(quinolin-4-yl)- and 4-(2-phenylpyridin-4-yl)pyrazoles as inhibitors of ALK5” (Bioorg Med Chem Lett, 2020):
Calls of active or inactive are those of the source. The calls are words filed in the database; no cut-off is given here.

Legend:
[1] = test system: HCT-116; experiment: Down regulation of TNF-induced MMP9 mRNA expression in human HCT116 cells at 50 uM pretreated for 12 hrs followed by TNF stimulation and measured after 12 hrs by Western blot analysis; type: functional, cell-based; settings: in the assay text read “RT-PCR analysis” for “Western blot analysis”
Procedure, shortened: (§1)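 HCT116 preincubated 12 h with graded concentrations, then TNF 10 ng/mL for a further 12 h; ICAM-1, VEGF, MMP-9 transcripts measured by RT-PCR, GAPDH for equal RNA loading.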

[2] = test system: HCT-116; experiment: Induction of apoptosis in human HCT116 cells assessed as viable cells at 50 uM after 12 hrs by Annexin-V/PI-staining based flow cytometric analysis (reference value: 95.3%); type: functional; settings: HCT-116, 12 h, read-out: Activity
[3] = test system: HCT-116; experiment: Down regulation of TNF-induced VEGF protein expression in human HCT116 cells at 50 uM pretreated for 12 hrs followed by TNF stimulation and measured after 24 hrs by Western blot analysis; type: functional, cell-based
Procedure, shortened: (§2)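 HCT116 pretreated 12 h with 50 μM, then TNF (10 ng/mL) 24 h; whole cell extracts immunoblotted for ICAM-1, MMP-9, VEGF with tubulin as loading reference.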

[4] = test system: HCT-116; experiment: Inhibition of HIF1alpha accumulation in hypoxia-induced human HCT116 cells at 50 uM preincubated for 30 mins in presence of proteasome inhibitor MG-132 followed by compound addition and measured after 12 hrs under hypoxic condition by Western blot analysis; type: functional, cell-based
Procedure, shortened: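 HCT116 pretreated with MG-132 (10 μM) 30 min, then compound (50 μM) under 1% O₂ for 12 h; nuclear HIF-1α by Western blot, Topo-I loading control.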

[5] = target: Mitogen-activated protein kinase 14 (Homo sapiens, UniProt Q16539); experiment: Inhibition of recombinant human p38alpha expressed in Escherichia coli assessed as residual activity at 10 uM (reference value: 100 +/- 0.1%)
Sequence of Mitogen-activated protein kinase 14 (Q16539 whole entry, the tested form may be a part): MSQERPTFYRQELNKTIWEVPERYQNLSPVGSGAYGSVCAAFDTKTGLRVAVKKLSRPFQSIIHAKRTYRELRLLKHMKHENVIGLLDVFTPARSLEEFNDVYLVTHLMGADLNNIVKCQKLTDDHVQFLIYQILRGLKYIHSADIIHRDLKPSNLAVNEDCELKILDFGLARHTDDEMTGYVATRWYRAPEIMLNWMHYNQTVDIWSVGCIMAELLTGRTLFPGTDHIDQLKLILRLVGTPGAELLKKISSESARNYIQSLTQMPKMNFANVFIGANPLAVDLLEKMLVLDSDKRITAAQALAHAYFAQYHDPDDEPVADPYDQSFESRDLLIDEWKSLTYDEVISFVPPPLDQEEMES
Procedure, shortened: (§3)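 Single-point kinase screen at 10 μM, in duplicate; ALK5 as human GST-fusion from baculovirus/Sf9, p38α as untagged human protein from E. coli; residual activity relative to DMSO vehicle, mean ± SD of two independent experiments.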

[6] = target: T1, TGF-beta receptor type-1 (Homo sapiens) (UniProt P36897); experiment: Inhibition of recombinant GST-tagged human ALK5 expressed in baculovirus infected Sf9 insect cells assessed as residual activity at 10 uM; procedure, shortened: as §3
T1 sequence (whole entry): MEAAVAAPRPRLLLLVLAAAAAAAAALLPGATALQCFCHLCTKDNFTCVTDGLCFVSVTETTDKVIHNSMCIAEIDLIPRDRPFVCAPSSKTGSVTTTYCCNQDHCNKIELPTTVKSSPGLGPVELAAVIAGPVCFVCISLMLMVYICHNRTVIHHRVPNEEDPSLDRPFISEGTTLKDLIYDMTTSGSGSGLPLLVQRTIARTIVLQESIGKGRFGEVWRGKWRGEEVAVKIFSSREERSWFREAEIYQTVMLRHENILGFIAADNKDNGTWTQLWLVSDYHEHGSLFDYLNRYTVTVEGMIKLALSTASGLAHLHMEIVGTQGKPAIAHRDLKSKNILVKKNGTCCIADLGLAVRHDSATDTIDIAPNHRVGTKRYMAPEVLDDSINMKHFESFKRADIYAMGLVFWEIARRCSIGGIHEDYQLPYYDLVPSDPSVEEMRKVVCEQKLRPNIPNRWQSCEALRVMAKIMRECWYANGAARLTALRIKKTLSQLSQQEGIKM

[7] = test system: HCT-116; experiment: Down regulation of TNF-induced MMP9 protein expression in human HCT116 cells at 50 uM pretreated for 12 hrs followed by TNF stimulation and measured after 24 hrs by Western blot analysis; type: functional, cell-based; procedure, shortened: as §2
[8] = test system: HCT-116; experiment: Induction of apoptosis in human HCT116 cells assessed as PARP cleavage at 50 uM preincubated for 12 hrs followed by TNF-stimulation and measured after 24 hrs by Western blot analysis; type: functional, cell-based
Procedure, shortened: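 HCT116 pretreated 12 h with 50 μM, then TNF (10 ng/mL) 24 h; whole cell extracts blotted for cleaved caspase-8, cleaved caspase-3, cleaved PARP, tubulin.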

[9] = test system: HCT-116; experiment: Cytotoxicity against human HCT116 cells up to 50 uM after 24 hrs by MTT assay; type: cell-based; settings: hct-116, 24 h
Procedure, shortened: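 Cell viability of HCT116 by MTT after 24 h exposure to graded concentrations up to 50 μM.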

[10] = test system: HCT-116; experiment: Down regulation of TNF-induced VEGF mRNA expression in human HCT116 cells at 50 uM pretreated for 12 hrs followed by TNF stimulation and measured after 12 hrs by Western blot analysis; type: functional, cell-based; settings: in the assay text read “RT-PCR analysis” for “Western blot analysis”; procedure, shortened: as §1
[11] = test system: HCT-116; experiment: Antiproliferative activity against human HCT116 cells assessed as reduction in TNF-induced number of Edu positive cells at 50 uM pretreated for 12 hrs followed by TNF stimulation and measured after 30 mins by Edu-incorporation based fluorescence microscopic analysis; type: functional, cell-based
Procedure, shortened: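 HCT116 cells pretreated 12 h (50 μM), then TNF 10 ng/ml for 30 min; EdU-labelled proliferating cells examined by fluorescence microscopy; mean ± SD of three independent experiments.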

Compound: Cc1cccc(-c2nn(CC(=S)Nc3cccc(C#N)c3)cc2-c2ccnc3ccccc23)n1
- Activity [1]: Active
- viability at 50 µM [2]: 85.2%
- Activity [3]: Active
- inhibition [4]: Active
- Activity [5]: 3%
- Activity [6]: 2%
- Activity [7]: Active
- Activity [8]: Active
- Activity [9]: Non-Toxic
- Activity [10]: Active
- Activity [11]: Active
